Measurements taken from ChEMBL document CHEMBL1166015, “Design, synthesis, and docking of highly hypolipidemic agents: Schizosaccharomyces pombe as a new model for evaluating alpha-asarone-based HMG-CoA reductase inhibitors” (Bioorg Med Chem, 2010).

Experiments:
[1] = system: Mus musculus; assay: Hypolipidemic activity in ICR mouse assessed as decrease in Tyloxapol-induced total cholesterol level at 50 mg/kg, ip administered 1 hr before Tyloxapol challenge and 22, 48 hrs after Tyloxapol challenge measured after 22 hrs relative to control; format: functional; design: scale not given: the % may be the effect or the level left; conditions: route oral, in the assay text read “po administered” for “ip administered”
Method in brief: (§1)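 Male ICR mice (24–27 g), groups of six. Hyperlipidemia induced by ip Tyloxapol (Triton WR 1339) 400 mg/kg in water. Drug given at 5 mL/kg 1 h before and 22 and 48 h after injection; vehicle controls. Blood drawn 22 h post-injection by periorbital bleeding. Serum total cholesterol, HDL-C and triglycerides measured on an automatic analyzer; LDL-C by the Friedewald equation. Values are % of the Tyloxapol group, mean ± SE.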

[2] = system: Mus musculus; assay: Hypolipidemic activity in ICR mouse assessed as decrease in Tyloxapol-induced total cholesterol level at 100 mg/kg, ip administered 1 hr before Tyloxapol challenge and 22, 48 hrs after Tyloxapol challenge measured after 22 hrs relative to control; format: functional; design: scale not given: the % may be the effect or the level left; conditions: route oral, in the assay text read “po administered” for “ip administered”; method in brief: as §1
[3] = system: Mus musculus; assay: Hypolipidemic activity in ICR mouse assessed as decrease in Tyloxapol-induced LDL-cholesterol level at 50 mg/kg, ip administered 1 hr before Tyloxapol challenge and 22, 48 hrs after Tyloxapol challenge measured after 22 hrs relative to control; format: functional; design: scale not given: the % may be the effect or the level left; conditions: route oral, in the assay text read “po administered” for “ip administered”; method in brief: as §1
[4] = system: Mus musculus; assay: Hypolipidemic activity in ICR mouse assessed as decrease in Tyloxapol-induced LDL-cholesterol level at 100 mg/kg, ip administered 1 hr before Tyloxapol challenge and 22, 48 hrs after Tyloxapol challenge measured after 22 hrs relative to control; format: functional; design: scale not given: the % may be the effect or the level left; conditions: route oral, in the assay text read “po administered” for “ip administered”; method in brief: as §1
[5] = system: Mus musculus; assay: Hypolipidemic activity in ICR mouse assessed as decrease in Tyloxapol-induced HDL-cholesterol level at 50 mg/kg, ip administered 1 hr before Tyloxapol challenge and 22, 48 hrs after Tyloxapol challenge measured after 22 hrs relative to control; format: functional; design: scale not given: the % may be the effect or the level left; conditions: route oral, in the assay text read “po administered” for “ip administered”; method in brief: as §1
[6] = system: Mus musculus; assay: Hypolipidemic activity in ICR mouse assessed as decrease in Tyloxapol-induced HDL-cholesterol level at 100 mg/kg, ip administered 1 hr before Tyloxapol challenge and 22, 48 hrs after Tyloxapol challenge measured after 22 hrs relative to control; format: functional; design: scale not given: the % may be the effect or the level left; conditions: route intraperitoneal; method in brief: as §1
[7] = system: Mus musculus; assay: Hypolipidemic activity in ICR mouse assessed as decrease in Tyloxapol-induced triglyceride level at 50 mg/kg, ip administered 1 hr before Tyloxapol challenge and 22, 48 hrs after Tyloxapol challenge measured after 22 hrs relative to control; format: functional; design: scale not given: the % may be the effect or the level left; conditions: route intraperitoneal; method in brief: as §1
[8] = system: Mus musculus; assay: Hypolipidemic activity in ICR mouse assessed as decrease in Tyloxapol-induced triglyceride level at 100 mg/kg, ip administered 1 hr before Tyloxapol challenge and 22, 48 hrs after Tyloxapol challenge measured after 22 hrs relative to control; format: functional; design: scale not given: the % may be the effect or the level left; conditions: route intraperitoneal; method in brief: as §1
[9] = system: Mus musculus; assay: Hypolipidemic activity in high cholesterol diet fed ICR mouse assessed as reduction of total cholesterol level at 50 mg/kg, ip after 12 hrs of last cholesterol challenge relative to control; format: functional; design: scale not given: the % may be the effect or the level left; conditions: route intraperitoneal
Method in brief: (§2)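 Male ICR mice (24–27 g), six per group, were fed a high-cholesterol diet ad libitum for 6 days (1.0% cholesterol, 0.5% sodium cholate, 5% butter, 30% sucrose, 10% casein, 53.5% chow). Basal-diet mice served as controls. Dosing was 5 mL/kg and solutions were made fresh. Mice were fasted 12 h before sacrifice and bled periorbitally. Serum TC, HDL-C and TG were read on an analyzer, with LDL-C by Friedewald.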

[10] = system: Mus musculus; assay: Hypolipidemic activity in high cholesterol diet fed ICR mouse assessed as reduction of total cholesterol level at 100 mg/kg/day, ip after 12 hrs of last cholesterol challenge relative to control; format: functional; design: scale not given: the % may be the effect or the level left; conditions: route intraperitoneal; method in brief: as §2
[11] = target: T1, 3-hydroxy-3-methylglutaryl-coenzyme A reductase (Schizosaccharomyces pombe 972h-, UniProt Q10283); assay: Inhibition of Schizosaccharomyces pombe HMG-CoA reductase by spectrophotometry
T1 sequence (Q10283 whole entry): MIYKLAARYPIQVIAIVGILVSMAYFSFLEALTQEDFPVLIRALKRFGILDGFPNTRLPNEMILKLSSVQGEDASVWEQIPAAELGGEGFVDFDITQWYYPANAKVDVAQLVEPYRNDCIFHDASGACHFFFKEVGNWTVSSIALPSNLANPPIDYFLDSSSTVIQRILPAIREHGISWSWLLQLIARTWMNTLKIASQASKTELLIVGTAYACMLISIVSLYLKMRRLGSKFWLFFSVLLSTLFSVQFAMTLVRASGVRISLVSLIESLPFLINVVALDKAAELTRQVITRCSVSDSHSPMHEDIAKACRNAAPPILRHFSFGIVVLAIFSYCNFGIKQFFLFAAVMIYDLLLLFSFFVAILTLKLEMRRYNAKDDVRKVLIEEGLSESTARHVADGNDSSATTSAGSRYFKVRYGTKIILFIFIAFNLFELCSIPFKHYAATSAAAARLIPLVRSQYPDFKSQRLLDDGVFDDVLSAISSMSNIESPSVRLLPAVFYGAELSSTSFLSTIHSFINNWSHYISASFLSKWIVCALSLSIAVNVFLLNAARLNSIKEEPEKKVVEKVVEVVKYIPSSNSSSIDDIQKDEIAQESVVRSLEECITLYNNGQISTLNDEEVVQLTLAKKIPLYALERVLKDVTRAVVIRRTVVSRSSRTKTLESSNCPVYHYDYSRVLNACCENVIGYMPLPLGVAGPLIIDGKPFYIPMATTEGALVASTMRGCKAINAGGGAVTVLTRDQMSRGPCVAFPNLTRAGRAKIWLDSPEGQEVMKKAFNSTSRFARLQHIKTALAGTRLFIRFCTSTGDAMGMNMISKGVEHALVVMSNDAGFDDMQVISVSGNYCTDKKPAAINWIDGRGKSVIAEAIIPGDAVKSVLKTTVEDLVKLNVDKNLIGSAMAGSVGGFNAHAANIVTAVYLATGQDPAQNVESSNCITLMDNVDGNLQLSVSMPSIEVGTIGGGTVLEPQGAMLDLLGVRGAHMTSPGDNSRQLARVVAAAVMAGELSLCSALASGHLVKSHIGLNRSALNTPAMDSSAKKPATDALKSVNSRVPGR
Method in brief: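 Membrane HMGR partially purified from S. pombe 972 h (YPD, 28 °C, 48 h) via centrifugation, Triton X-100 solubilization, 65 °C heat step, ammonium sulfate and calcium phosphate gel. Enzyme activated 37 °C 30 min, pre-incubated with compound (DMSO stocks 1–5 mM) 30 min at 37 °C. Assay: 200 µg enzyme, 0.13 mM HMG-CoA, 50 mM Tris-HCl pH 7.5; started with 0.13 mM NADPH; A340 decrease over 2 min; triplicate; IC50 derived.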

[12] = system: Mus musculus; assay: Hypolipidemic activity in high cholesterol diet fed ICR mouse assessed as reduction of triglyceride level at 50 mg/kg/day, po after 12 hrs of last cholesterol challenge relative to control; design: scale not given: the % may be the effect or the level left
[13] = system: Mus musculus; assay: Hypolipidemic activity in high cholesterol diet fed ICR mouse assessed as reduction of triglyceride level at 100 mg/kg/day, po after 12 hrs of last cholesterol challenge relative to control; design: scale not given: the % may be the effect or the level left
[14] = system: Mus musculus; assay: Hypolipidemic activity in high cholesterol diet fed ICR mouse assessed as reduction of LDL cholesterol level at 50 mg/kg/day, po after 12 hrs of last cholesterol challenge relative to control; design: scale not given: the % may be the effect or the level left
[15] = system: Mus musculus; assay: Hypolipidemic activity in high cholesterol diet fed ICR mouse assessed as reduction of HDL cholesterol level at 50 mg/kg/day, po after 12 hrs of last cholesterol challenge relative to control; design: scale not given: the % may be the effect or the level left
[16] = system: Mus musculus; assay: Hypolipidemic activity in high cholesterol diet fed ICR mouse assessed as reduction of LDL cholesterol level at 100 mg/kg/day, po after 12 hrs of last cholesterol challenge relative to control; design: scale not given: the % may be the effect or the level left
[17] = system: Mus musculus; assay: Hypolipidemic activity in high cholesterol diet fed ICR mouse assessed as reduction of HDL cholesterol level at 100 mg/kg/day, po after 12 hrs of last cholesterol challenge relative to control; design: scale not given: the % may be the effect or the level left

CCCc1cc(OC)c(OCC(=O)O)cc1[N+](=O)[O-]
Activity [1]: -51.59% | Activity [2]: -59.67% | Activity [3]: -40.34% | Activity [4]: -44.61% | Activity [5]: -21.86% | Activity [6]: -20.86% | Activity [7]: -10.09% | Activity [8]: -25.11% | Activity [9]: -47.12% | Activity [10]: -50.22% | IC50 ([11]; read-out: IC50): 135 µM | Activity [12]: -49.21% | Activity [13]: -47.72% | Activity [14]: -41.1% | Activity [15]: -79.36% | Activity [16]: -28.88% | Activity [17]: -55.62%

CCOC(=O)COc1cccc(C(C)=O)c1
IC50 [11]: Not Active

C/C=C/c1cc(OC)c(OC)cc1Cl
IC50 ([11]; read-out: IC50): 71.4 µM

CCC(O)c1cc(OC)c(OC)cc1N (stereo not drawn)
IC50 ([11]; read-out: IC50): 153 µM

C=CCc1ccc(OCC(=O)O)c(OC)c1
IC50 ([11]; read-out: IC50): 73.4 µM

CCC(C)(C)C(=O)O[C@H]1C[C@@H](C)C=C2C=C[C@H](C)[C@H](CC[C@@H]3C[C@@H](O)CC(=O)O3)[C@H]21 [SIMVASTATIN]
IC50 ([11]; read-out: IC50): 95.2 µM

C/C=C/c1cc(OC)c(OC)cc1OC [TRANS-ASARONE]
IC50 ([11]; read-out: IC50): 2490 µM
